pIC50, pKi: −log10 of the molar value. Numbered stars: 1 amine (or outer) side, 2 acyl side, 3 side chain; on linkers, the order of the positions; unused ones are H or OH. Square brackets hold non-standard residues; d marks the D form. Peptide text beside a SMILES is read from it. * marks the point of attachment. Hyp = O=C(O)[C@@H]1C[C@@H](O)CN1; X1 = CCCC(N[*:1])C(=O)C(=O)[*:2]; Chg = N[C@H](C(=O)O)C1CCCCC1; Phg = N[C@H](C(=O)O)c1ccccc1; Boc = CC(C)(C)OC(=O)*; tBu = CC(C)(C)*
Columns and labels:
[1] = target: NS3 (Hepatitis C virus, UniProt A3EZJ3); assay: Inhibitory activity against HCV NS3 protease; design: species or system Hepacivirus hominis
NS3, sequence (A3EZJ3 whole entry): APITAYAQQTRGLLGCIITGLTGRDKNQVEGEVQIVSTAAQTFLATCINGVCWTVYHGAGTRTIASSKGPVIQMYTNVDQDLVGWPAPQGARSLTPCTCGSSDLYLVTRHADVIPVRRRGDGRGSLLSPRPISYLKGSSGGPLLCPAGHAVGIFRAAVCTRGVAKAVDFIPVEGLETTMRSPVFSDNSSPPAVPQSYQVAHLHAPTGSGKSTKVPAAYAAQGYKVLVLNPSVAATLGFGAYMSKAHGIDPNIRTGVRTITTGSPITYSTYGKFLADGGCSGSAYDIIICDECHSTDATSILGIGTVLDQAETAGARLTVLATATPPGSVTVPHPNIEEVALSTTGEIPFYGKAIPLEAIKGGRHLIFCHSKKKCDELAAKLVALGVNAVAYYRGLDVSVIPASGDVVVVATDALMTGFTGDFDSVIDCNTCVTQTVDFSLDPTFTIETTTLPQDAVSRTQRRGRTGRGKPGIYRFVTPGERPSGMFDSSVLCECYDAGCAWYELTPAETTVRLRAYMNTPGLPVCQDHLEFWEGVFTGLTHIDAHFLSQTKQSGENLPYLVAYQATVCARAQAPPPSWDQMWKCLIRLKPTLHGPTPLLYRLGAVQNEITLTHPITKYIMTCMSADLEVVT
Procedure, shortened: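 Continuous assay with a single-chain NS3 serine protease carrying tethered NS4A. Values are reported as Ki*, the equilibrium constant that reflects the reversible covalent bond formed between the inhibitor ketone and the active-site serine, plus other enzyme–inhibitor contacts. Most inhibitors were tested as an inseparable mixture of two diastereomers at the P1 R-centre.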

[2] = AUC in orally dosed rat; assay type: ADME, organism-based; conditions: plasma, po
[3] = system: Hepatitis C virus; assay: Inhibition of HCV replication in a cellular replicon assay; assay type: functional, organism-based, Hepacivirus hominis
[4] = Oral bioavailability in rat; assay type: ADME, organism-based; conditions: in vivo
[5] = Bioavailability in sc dosed rat; assay type: ADME, organism-based; conditions: in vivo
[6] = Selectivity for HNE over HCV NS3 protease
[7] = AUC in iv dosed rat; assay type: ADME, organism-based; conditions: plasma
[8] = AUC in sc dosed rat; assay type: ADME, organism-based; conditions: plasma

pKi [1]	Structure (SMILES)	further results
6.57	CCCC(NC(=O)[C@@H]1C[C@@H]2CN1C(=O)[C@H](C1CCCCC1)NC(=O)Cc1cccc(c1)OCCC(C)(C)O2)C(=O)C(=O)NCC(=O)NCc1ccccc1 (some centres not stated)	
7.72	CCCC(NC(=O)[C@@H]1C[C@@H]2CN1C(=O)[C@H](C(C)C)NC(=O)Cc1cccc(c1)OCCC(C)(C)O2)C(=O)C(=O)NCC(=O)N[C@H](C(=O)N(C)C)c1ccccc1 (some centres not stated)	
8.22	CCCC(NC(=O)[C@@H]1C[C@@H]2CN1C(=O)[C@H](C1CCCCC1)NC(=O)Cc1cccc(c1)OCCC(C)(C)O2)C(=O)C(=O)NCC(=O)N[C@H](C(=O)N(C)C)c1ccccc1 (some centres not stated)	pIC50 [3]: 6.89; bioavailability [4]: 2.1%; AUC [2]: 0.46 µM·h; bioavailability [5]: 77%; Ratio Ki [6]: 107; AUC [7]: 2.2 µM·h; AUC [8]: 16.5 µM·h
7.34	CCCC(NC(=O)[C@@H]1C[C@@H]2CN1C(=O)[C@H](c1ccccc1)NC(=O)Cc1cccc(c1)OCCC(C)(C)O2)C(=O)C(=O)NCC(=O)N[C@H](C(=O)N(C)C)c1ccccc1 (some centres not stated)	
7.77	CCCC(NC(=O)[C@@H]1C[C@@H]2CN1C(=O)[C@H](C(C)(C)C)NC(=O)Cc1cccc(c1)OCCC(C)(C)O2)C(=O)C(=O)NCC(=O)N[C@H](C(=O)N(C)C)c1ccccc1 (some centres not stated)	pIC50 [3]: 6.70; Ratio Ki [6]: 306
7.40	CCCC(NC(=O)[C@@H]1C[C@@H]2CN1C(=O)[C@H](C1Cc3ccccc3C1)NC(=O)Cc1cccc(c1)OCCC(C)(C)O2)C(=O)C(=O)NCC(=O)N[C@H](C(=O)N(C)C)c1ccccc1 (some centres not stated)	
7.06	CCCC(NC(=O)[C@@H]1C[C@@H]2CN1C(=O)[C@H](C1CCCCC1)NC(=O)Cc1cccc(c1)OCCC(C)(C)O2)C(=O)C(=O)NCC(=O)OCc1ccccc1 (some centres not stated)	
7.36	CCCC(NC(=O)[C@@H]1C[C@@H]2CN1C(=O)[C@H](C1CCCCC1)NC(=O)Cc1cccc(c1)OCCCO2)C(=O)C(=O)NCC(=O)N[C@H](C(=O)OC(C)(C)C)c1ccccc1 (some centres not stated)	
8.10	CCC[C@H](NC(=O)[C@@H]1C[C@@H]2CN1C(=O)[C@H](C1CCCCC1)NC(=O)Cc1cccc(c1)OCCCO2)C(=O)C(=O)NCC(=O)N[C@H](C(=O)N(C)C)c1ccccc1	pIC50 [3]: 6.40; bioavailability [4]: 3%; AUC [2]: 1.5 µM·h; bioavailability [5]: 90%; Ratio Ki [6]: 46; AUC [7]: 23.1 µM·h; AUC [8]: 41.6 µM·h
7.15	CCCC(NC(=O)[C@@H]1C[C@@H]2CN1C(=O)[C@H](C(C)CC)NC(=O)Cc1cccc(c1)OCCC(C)(C)O2)C(=O)C(=O)NCC(=O)N[C@H](C(=O)N(C)C)c1ccccc1 (some centres not stated)	
6.30	CCC[C@@H](NC(=O)[C@@H]1C[C@@H]2CN1C(=O)[C@H](C1CCCCC1)NC(=O)Cc1cccc(c1)OCCCO2)C(=O)C(=O)NCC(=O)N[C@H](C(=O)N(C)C)c1ccccc1	
8.00	CCCC(NC(=O)[C@@H]1C[C@@H]2CN1C(=O)[C@H](C1CCCCC1)NC(=O)Cc1cccc(c1)OCCCO2)C(=O)C(=O)NCC(=O)N[C@H](C(=O)O)c1ccccc1 (some centres not stated)	
7.80	CCCC(NC(=O)[C@@H]1C[C@@H]2CN1C(=O)[C@H](C1CCCCC1)NC(=O)Cc1cccc(c1)OCCC(C)(C)O2)C(=O)C(=O)NCC(=O)N[C@H](C(=O)OC(C)(C)C)c1ccccc1 (some centres not stated)	

The remaining lines, values behind:

Structure (SMILES)	pKi [1]	further results
C=CCNC(=O)C(=O)C(CCC)NC(=O)[C@@H]1C[C@@H]2CN1C(=O)[C@H](C1CCCCC1)NC(=O)Cc1cccc(c1)OCCCO2 (some centres not stated)	5.00	
CCCC(NC(=O)[C@@H]1C[C@@H]2CN1C(=O)[C@H](C1CCCCC1)NC(=O)Cc1cccc(c1)OCCCO2)C(=O)C(=O)NCC(=O)NCc1ccccc1 (some centres not stated)	5.96	
CCCC(NC(=O)[C@@H]1C[C@@H]2CN1C(=O)[C@H](C1CCCCC1)NC(=O)Cc1cccc(c1)OCCCO2)C(=O)C(=O)NCC(=O)O (some centres not stated)	5.13	
CCCC(NC(=O)[C@@H]1C[C@@H]2CN1C(=O)[C@H](C1CCCCC1)NC(=O)Cc1cccc(c1)OCCCO2)C(=O)C(=O)NCC(=O)N[C@H](CO)c1ccccc1 (some centres not stated)	7.22	
CCCC(NC(=O)[C@@H]1C[C@@H]2CN1C(=O)[C@H](C1CCCCC1)NC(=O)Cc1cccc(c1)OCCC(C)(C)O2)C(=O)C(N)=O (some centres not stated)	6.66	AUC [2]: 0.3 µM·h
CCCC(NC(=O)[C@@H]1C[C@@H]2CN1C(=O)[C@H](C1CCCCC1)NC(=O)Cc1cccc(c1)OCCCO2)C(=O)C(=O)O (some centres not stated)	5.21	
CCCC(NC(=O)[C@@H]1C[C@@H]2CN1C(=O)[C@H](C1CCCCC1)NC(=O)Cc1cccc(c1)OCCCO2)C(=O)C(=O)NCC(=O)OCc1ccccc1 (some centres not stated)	6.37	
CCCC(NC(=O)[C@@H]1C[C@@H]2CN1C(=O)[C@H](C1CCCCC1)NC(=O)Cc1cccc(c1)OCCC(C)(C)O2)C(=O)C(=O)NCC(=O)O (some centres not stated)	6.14	
CCCC(NC(=O)[C@@H]1C[C@@H]2CN1C(=O)[C@H](C1CCCCC1)NC(=O)Cc1cccc(c1)OCCCO2)C(=O)C(=O)NC (some centres not stated)	5.00	
CCCC(NC(=O)[C@@H]1C[C@@H](OC(C)(C)C)CN1C(=O)[C@@H](NC(=O)OC(C)(C)C)C1CCCCC1)C(=O)C(=O)NCC(=O)N[C@H](C(N)=O)c1ccccc1 (some centres not stated) (Boc-[Chg][Hyp](tBu)[X1]G[Phg]-NH2)	6.66	
CCCC(NC(=O)[C@@H]1C[C@@H]2CN1C(=O)[C@H](C1CCCCC1)NC(=O)Cc1cccc(c1)OCCCO2)C(=O)C(=O)NCC(=O)N[C@H](C#N)c1ccccc1 (some centres not stated)	6.51	
C=CCNC(=O)C(=O)C(CCC)NC(=O)[C@@H]1C[C@@H]2CN1C(=O)[C@H](C1CCCCC1)NC(=O)Cc1cccc(c1)OCCC(C)(C)O2 (some centres not stated)	6.28	pIC50 [3]: 6.40; bioavailability [4]: 97%; AUC [2]: 26.3 µM·h; AUC [7]: 13.6 µM·h; AUC [8]: 34.7 µM·h

From ChEMBL document CHEMBL1149387, “Novel potent hepatitis C virus NS3 serine protease inhibitors derived from proline-based macrocycles” (J Med Chem, 2006)
